According to ChEMBL document CHEMBL1671680, “Pradimicin S, a highly soluble nonpeptidic small-size carbohydrate-binding antibiotic, is an anti-HIV drug lead for both microbicidal and systemic use” (Antimicrob Agents Chemother, 2010):
Calls of active or inactive are those of the source. No cut-off for these calls is given here.

Assays:
[1] = system: Human immunodeficiency virus 2; assay: Antiviral activity against X4 tropic HIV-2 BV-5061 W infected in human PBMC assessed as inhibition of viral replication […] by ELISA; assay type: functional, organism-based; conditions: Human immunodeficiency virus 2, BV-5061
Outline: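 PHA-stimulated (2 μg/ml, 3 days) donor PBMC blasts seeded at 0.5 × 10^6 cells/well with compound dilutions in RPMI 1640 + 10% FCS + IL-2 (25 U/ml); virus added at 250 pg p24 or p27/ml final; supernatant p24 (HIV-1) or p27 (HIV-2) antigen measured by ELISA at day 12; EC50 from antigen reduction.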

[2] = system: PBMC; assay: Immunostimulatory activity against human PBMC assessed as IL-1ra production at 21 uM after 72 hrs; assay type: functional, cell-based
Outline: (§1)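 Unstimulated PBMCs and PHA-blasts from three donors, in three independent experiments, cultured with test compound at 20 μg/ml (21 or 22 μM). Supernatants collected after 72 h. The cytokine profile was read on a Bio-Plex 27-plex human cytokine bead immunoassay, using beads coupled to cytokine-specific monoclonal antibodies and run per the kit instructions.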

[3] = system: Human immunodeficiency virus 1; assay: Binding affinity to HIV-1 HXB2 gp41 after 6 mins by SPR analysis
[4] = system: PBMC; assay: Immunostimulatory activity against human PBMC assessed as IL-13 production at 21 uM after 72 hrs; assay type: functional, cell-based; outline: as §1
[5] = system: PBMC; assay: Immunostimulatory activity against human PBMC assessed as FGF production at 22 uM after 72 hrs; assay type: functional, cell-based
[6] = Antiviral activity against SIV mac251 infected in human HUT78 cells assessed as prevention of syncytium formation between persistently SIV mac251-infected HUT-78 cells and uninfected CEM cells after 3 to 4 days by ELISA; assay type: functional, cell-based, Simian immunodeficiency virus - mac; conditions: Simian immunodeficiency virus, 251, CCRF-CEM
[7] = system: PBMC; assay: Immunostimulatory activity against human PBMC assessed as MIP-1alpha production at 22 uM after 72 hrs; assay type: functional, cell-based; outline: as §1
[8] = system: PBMC; assay: Immunostimulatory activity against human PBMC assessed as eotoxin production at 22 uM after 72 hrs; assay type: functional, cell-based
Outline: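 In three independent experiments, PBMCs and PHA-blasts from three donors were cultured with compound for 72 h. Supernatants were analysed with a bead-based 27-plex human cytokine immunoassay covering interleukins, chemokines, growth factors, IFN-γ and TNF-α.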

[9] = system: PBMC; assay: Immunostimulatory activity against human PBMC assessed as RANTES production at 21 uM after 72 hrs; assay type: functional, cell-based; outline: as §1
[10] = Antiviral activity against SIV mac251 infected in human MT4 cells assessed as inhibition of virus-induced cytopathicity after 7 days by trypan blue staining; assay type: functional, cell-based, Simian immunodeficiency virus - mac; conditions: Simian immunodeficiency virus, 251, MT4, 168 h
Outline: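 MT-4 cells (5 × 10^5/ml) infected with SIV at 100 CCID50/ml, mixed 1:1 with compound dilutions, incubated at 37°C; viable cells in infected and mock-infected cultures counted by trypan blue; EC50 and CC50 are concentrations reducing viable cell number by 50% in each.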

[11] = system: Human immunodeficiency virus 1; assay: Antiviral activity against HIV-1 3B infected in human HUT78 cells assessed as prevention of syncytium formation between persistently HIV-1 3B-infected HUT-78 cells and uninfected SupT1 cells compound preexposed to high temperature after 3 to 4 days by ELISA; assay type: functional, organism-based; conditions: SUP-T1
[12] = system: PBMC; assay: Immunostimulatory activity against human PBMC assessed as PDGF production at 21 uM after 72 hrs; assay type: functional, cell-based; outline: as §1
[13] = system: Human immunodeficiency virus 1; assay: Ratio of EC90 to EC50 for X4 tropic HIV-1 clade D isolate UG270 infected in human PBMC; assay type: functional
Outline: (§2)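 PBMCs from healthy donors were PHA-stimulated (2 μg/ml, 3 days, 37°C), then seeded at 0.5 × 10^6 per well with compound dilutions in RPMI 1640 with 10% FCS and IL-2 (25 U/ml). Virus was added at 250 pg p24 or p27/ml final. On day 12, supernatant HIV-1 p24 or HIV-2 p27 was measured by ELISA, giving EC50 and EC90.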

[14] = system: Human immunodeficiency virus 1; assay: Ratio of EC90 to EC50 for R5 tropic HIV-1 clade C isolate ETH2220 infected in human PBMC; assay type: functional; outline: as §2
[15] = system: PBMC; assay: Immunostimulatory activity against human PBMC assessed as suppression of IL-15 production at 22 uM after 72 hrs; assay type: functional; outline: as §1
[16] = system: PBMC; assay: Immunostimulatory activity against human PBMC assessed as suppression of PDGF production at 22 uM after 72 hrs; assay type: functional
[17] = Binding affinity to HIV-1 HXB2 gp41 assessed as dissociation rate constant after 6 mins by SPR analysis in presence of 10 mM CaCl2; parameters: species or system Human immunodeficiency virus 1
[18] = system: PBMC; assay: Immunostimulatory activity against human PBMC assessed as MIP-1beta production at 22 uM after 72 hrs; assay type: functional, cell-based; outline: as §1
[19] = system: PBMC; assay: Immunostimulatory activity against human PBMC assessed as suppression of IL-2 production at 22 uM after 72 hrs; assay type: functional; outline: as §1
[20] = system: PBMC; assay: Immunostimulatory activity against human PBMC assessed as MIP-1alpha production at 21 uM after 72 hrs; assay type: functional, cell-based; outline: as §1
[21] = system: Human immunodeficiency virus 1; assay: Antiviral activity against HIV-1 3B infected in human HUT78 cells assessed as prevention of syncytium formation between persistently HIV-1 3B-infected HUT-78 cells and uninfected SupT1 cells compound preexposed at pH 4 after 3 to 4 days by ELISA; assay type: functional, organism-based; conditions: SUP-T1
[22] = system: Human immunodeficiency virus 1; assay: Binding affinity to HIV-1 3B gp120 after 6 mins by SPR analysis
[23] = system: PBMC; assay: Immunostimulatory activity against human PBMC assessed as G-CSF production at 22 uM after 72 hrs; assay type: functional, cell-based
[24] = system: Human immunodeficiency virus 1; assay: Antiviral activity against compound pretreated X4 tropic HIV-1 3B infected in human Raji cells expressing DC-SIGN gene assessed as prevention of syncytium formation between persistently HIV-1 3B-infected Raji cells and uninfected human C8166 cells after 42 hrs by microscopic analysis; assay type: functional, organism-based; conditions: Human immunodeficiency virus 1, 3B
Outline: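 Compound-pretreated virus captured by Raji/DC-SIGN cells for 60 min at 37°C, washed, then 200 μl mixed with 2 × 10^5 C8166 cells (further 5-fold dilution) and incubated 36–48 h at 37°C; syncytium formation scored microscopically.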

[25] = system: Human immunodeficiency virus 1; assay: Antiviral activity against X4 tropic HIV-1 group O isolate BCF06 infected in human PBMC assessed as inhibition of viral replication […] by ELISA; assay type: functional, organism-based; conditions: Human immunodeficiency virus 1, group O isolate BCF06
Outline: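 PBMCs from healthy donors were stimulated with PHA (2 μg/ml) for 3 days, then seeded at 0.5 × 10^6 cells/well in RPMI 1640 with 10% FCS, IL-2 (25 U/ml) and compound. Virus was added at a final 250 pg p24/ml. Supernatant was taken at day 12 for p24 antigen ELISA.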

[26] = system: PBMC; assay: Immunostimulatory activity against human PBMC assessed as IL-6 production at 22 uM after 72 hrs; assay type: functional, cell-based; outline: as §1
[27] = Cytotoxicity against mouse L1210 cells after 3 to 4 days; assay type: cell-based
[28] = system: PBMC; assay: Immunostimulatory activity against human PBMC assessed as IL-2 production at 22 uM after 72 hrs; assay type: functional, cell-based; outline: as §1
[29] = system: PBMC; assay: Immunostimulatory activity against human PBMC assessed as VEGF production at 21 uM after 72 hrs; assay type: functional, cell-based; outline: as §1
[30] = system: PBMC; assay: Immunostimulatory activity against human PBMC assessed as suppression of IL-4 production at 22 uM after 72 hrs; assay type: functional; outline: as §1

Row | Compound | EC50 [1] | Activity [2] | Activity [3] | Activity [4] | Activity [5] | EC50 [6] | Activity [7] | Activity [8] | Activity [9] | EC50 [10] | Activity [11] | Activity [12] | Ratio [13] | Ratio [14] | fold change (FC) [15] | fold change (FC) [16] | Kd [17] | Activity [18] | fold change (FC) [19] | Activity [20] | also measured
1 | CN[C@@H]1[C@H](O[C@@H]2O[C@H](CO)[C@@H](O)[C@H](OS(=O)(=O)O)[C@H]2O)[C@@H](O)[C@H](O[C@H]2c3cc(C)c(C(=O)N[C@H](C)C(=O)O)c(O)c3-c3c(cc4c(c3O)C(=O)c3cc(OC)cc(O)c3C4=O)[C@@H]2O)O[C@@H]1C [PRADIMICIN S] | 3.1 µM | inactive | inactive | inactive | inactive | 12 µM | inactive | inactive | inactive | 8.1 µM | Active | inactive | 2 | 2 | 2 | 2 | 2.71 ×10⁻² /s | inactive | 4 | inactive | Activity [21]: Active; Activity [22]: inactive; Activity [23]: inactive; EC50 [24]: 7.1 µM; EC50 [25]: 4.4 µM; Activity [26]: inactive; CC50 [27]: > 230 µM; Activity [28]: inactive; Activity [29]: inactive; fold change (FC) [30]: 2
2 | CN[C@@H]1[C@H](O[C@@H]2OC[C@@H](O)[C@H](O)[C@H]2O)[C@@H](O)[C@H](O[C@H]2c3cc(C)c(C(=O)N[C@H](C)C(=O)O)c(O)c3-c3c(cc4c(c3O)C(=O)c3cc(OC)cc(O)c3C4=O)[C@@H]2O)O[C@@H]1C [PRADIMICIN A] | 4.3 µM | inactive | inactive | inactive | inactive | 4.3 µM | inactive | inactive | inactive | 5 µM | Active | inactive | 2 | 2 | 2 | 2 | 2.91 ×10⁻² /s | inactive | 4 | inactive | Activity [21]: Active; Activity [22]: inactive; Activity [23]: inactive; EC50 [24]: 3.4 µM; EC50 [25]: 1.6 µM; Activity [26]: inactive; CC50 [27]: > 50 µM; Activity [28]: inactive; Activity [29]: inactive; fold change (FC) [30]: 2
